Data from ChEMBL document CHEMBL5724801, “EUbOPEN Chemogenomics Library - Multiplex” (2024).
Where “and” joins values, the source holds several entries; their conditions need not be identical. Identical values can stand only once.

Tested on: U2OS
Test: Multiplex assay against U2OS
Assay type: toxicity, cell-based
Settings: human
Procedure, shortened: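 Live cells were stained at seeding with Hoechst33342, BioTracker Green Microtubule Cytoskeleton Dye, MitoTracker Red and Annexin V Alexa Fluor 680. Following compound addition, they were imaged on a CQ1 microscope at 37°C and 5% CO2 and gated by CellPathfinder machine learning into Hoechst high-intensity objects or normal cells, with normal cells split into healthy, pyknosed or fragmented nuclei and pyknosed cells into mitotic or apoptotic. Tubulin, mitochondrial-mass and membrane-permeability phenotypes are per cents of healthy-nucleus cells.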

[1] = 12 h, 1 µM, compound concentration 1 uM
[2] = 12 h, 10 µM, compound concentration 10 uM
[3] = 24 h, 1 µM, compound concentration 1 uM
[4] = 24 h, 10 µM, compound concentration 10 uM
[5] = 48 h, 1 µM, compound concentration 1 uM
[6] = 48 h, 10 µM, compound concentration 10 uM

CCn1c(-c2ccncc2)cc2c1CCNC2=O
Population Apoptotic (%) [1]: 53.12% and 58.33% | Population Fragmented Nuclei (%) [1]: 2.21% and 6.71% | Population Healthy Nuclei (%) [1]: 88.95% and 78.66% | Population Hoechst High Intensity Objects (%) [1]: 0% | Population Membrane Permeable-Phenotype (%) [1]: 0.93% and 4.65% | Population Mitochondria Different-Phenotype (%) [1]: 0.31% and 6.98% | Population Mitotic Cells (%) [1]: 46.88% and 41.67% | Population Normal (%) [1]: 100% | Population Pyknosed Nuclei (%) [1]: 8.84% and 14.63% | Population Tubulin-Different-Phenotype (%) [1]: 1.24% and 3.88% | Total Cell Count [1]: 362 and 164 | Population Apoptotic (%) [2]: 43.94% and 36.59% | Population Fragmented Nuclei (%) [2]: 4.31% and 5.7% | Population Healthy Nuclei (%) [2]: 69.8% and 68.35% | Population Hoechst High Intensity Objects (%) [2]: 0% | Population Membrane Permeable-Phenotype (%) [2]: 3.93% and 8.33% | Population Mitochondria Different-Phenotype (%) [2]: 0% and 6.48% | Population Mitotic Cells (%) [2]: 56.06% and 63.41% | Population Normal (%) [2]: 100% | Population Pyknosed Nuclei (%) [2]: 25.88% and 25.95% | Population Tubulin-Different-Phenotype (%) [2]: 2.25% and 1.85% | Total Cell Count [2]: 255 and 158 | Population Apoptotic (%) [3]: 59.26% and 60% | Population Fragmented Nuclei (%) [3]: 3.6% and 7.14% | Population Healthy Nuclei (%) [3]: 75.58% and 63.1% | Population Hoechst High Intensity Objects (%) [3]: 0% | Population Membrane Permeable-Phenotype (%) [3]: 1.02% and 6.6% | Population Mitochondria Different-Phenotype (%) [3]: 0% and 13.21% | Population Mitotic Cells (%) [3]: 40.74% and 40% | Population Normal (%) [3]: 100% | Population Pyknosed Nuclei (%) [3]: 20.82% and 29.76% | Population Tubulin-Different-Phenotype (%) [3]: 1.02% and 5.66% | Total Cell Count [3]: 389 and 168 | Population Apoptotic (%) [4]: 46.96% and 46.84% | Population Fragmented Nuclei (%) [4]: 11.97% and 16.77% | Population Healthy Nuclei (%) [4]: 43.63% and 34.16% | Population Hoechst High Intensity Objects (%) [4]: 0% | Population Membrane Permeable-Phenotype (%) [4]: 1.77% and 9.09% | Population Mitochondria Different-Phenotype (%) [4]: 0% and 9.09% | Population Mitotic Cells (%) [4]: 53.04% and 53.16% | Population Normal (%) [4]: 100% | Population Pyknosed Nuclei (%) [4]: 44.4% and 49.07% | Population Tubulin-Different-Phenotype (%) [4]: 3.54% and 5.45% | Total Cell Count [4]: 259 and 161 | Population Apoptotic (%) [5]: 67.24% and 64.84% | Population Fragmented Nuclei (%) [5]: 5.9% and 9.91% | Population Healthy Nuclei (%) [5]: 56.11% and 49.1% | Population Hoechst High Intensity Objects (%) [5]: 0% | Population Membrane Permeable-Phenotype (%) [5]: 3.5% and 6.42% | Population Mitochondria Different-Phenotype (%) [5]: 0% and 4.59% | Population Mitotic Cells (%) [5]: 32.76% and 35.16% | Population Normal (%) [5]: 100% | Population Pyknosed Nuclei (%) [5]: 37.99% and 40.99% | Population Tubulin-Different-Phenotype (%) [5]: 7.39% and 6.42% | Total Cell Count [5]: 458 and 222 | Population Apoptotic (%) [6]: 66.29% and 76.67% | Population Fragmented Nuclei (%) [6]: 10.3% and 11.18% | Population Healthy Nuclei (%) [6]: 14.59% and 9.87% | Population Hoechst High Intensity Objects (%) [6]: 0% and 0.65% | Population Mitochondria Different-Phenotype (%) [6]: 0% | Population Mitotic Cells (%) [6]: 33.71% and 23.33% | Population Normal (%) [6]: 100% and 99.35% | Population Pyknosed Nuclei (%) [6]: 75.11% and 78.95% | Population Tubulin-Different-Phenotype (%) [6]: 23.53% and 26.67% | Total Cell Count [6]: 233 and 153

O=C1NC(NC23CC4CC(CC(C4)C2)C3)=N/C1=C\c1ccc2ncsc2c1
Population Apoptotic (%) [1]: 51.02% and 44.83% | Population Fragmented Nuclei (%) [1]: 17.88% and 22.19% | Population Healthy Nuclei (%) [1]: 75% and 69.66% | Population Hoechst High Intensity Objects (%) [1]: 0.86% and 0% | Population Membrane Permeable-Phenotype (%) [1]: 0.97% and 3.63% | Population Mitochondria Different-Phenotype (%) [1]: 0% and 3.23% | Population Mitotic Cells (%) [1]: 48.98% and 55.17% | Population Normal (%) [1]: 99.14% and 100% | Population Pyknosed Nuclei (%) [1]: 7.12% and 8.15% | Population Tubulin-Different-Phenotype (%) [1]: 0.58% and 2.82% | Total Cell Count [1]: 694 and 356 | Population Apoptotic (%) [2]: 44.44% and 38.46% | Population Fragmented Nuclei (%) [2]: 64.07% and 81% | Population Healthy Nuclei (%) [2]: 21.59% and 11.58% | Population Membrane Permeable-Phenotype (%) [2]: 0.82% and 0% | Population Mitochondria Different-Phenotype (%) [2]: 0% and 1.41% | Population Mitotic Cells (%) [2]: 55.56% and 61.54% | Population Normal (%) [2]: 52.03% and 84.32% | Population Pyknosed Nuclei (%) [2]: 14.34% and 7.42% | Population Tubulin-Different-Phenotype (%) [2]: 0% and 1.41% | Total Cell Count [2]: 1086 and 1454 | Population Apoptotic (%) [3]: 50% and 44.68% | Population Fragmented Nuclei (%) [3]: 19.28% and 20.63% | Population Healthy Nuclei (%) [3]: 75.17% and 67.96% | Population Hoechst High Intensity Objects (%) [3]: 0.69% and 0% | Population Membrane Permeable-Phenotype (%) [3]: 1.48% and 2.86% | Population Mitochondria Different-Phenotype (%) [3]: 0.37% and 5.71% | Population Mitotic Cells (%) [3]: 50% and 55.32% | Population Normal (%) [3]: 99.31% and 100% | Population Pyknosed Nuclei (%) [3]: 5.55% and 11.41% | Population Tubulin-Different-Phenotype (%) [3]: 2.03% and 2.86% | Total Cell Count [3]: 726 and 412 | Population Apoptotic (%) [4]: 45.1% and 35.71% | Population Fragmented Nuclei (%) [4]: 58.49% and 84.85% | Population Healthy Nuclei (%) [4]: 17.9% and 8.37% | Population Membrane Permeable-Phenotype (%) [4]: 0% | Population Mitochondria Different-Phenotype (%) [4]: 0% | Population Mitotic Cells (%) [4]: 54.9% and 64.29% | Population Normal (%) [4]: 60.11% and 86.9% | Population Tubulin-Different-Phenotype (%) [4]: 0% | Total Cell Count [4]: 1078 and 1664 | Population Apoptotic (%) [5]: 50% and 51.75% | Population Fragmented Nuclei (%) [5]: 22.08% and 20.53% | Population Healthy Nuclei (%) [5]: 72.6% and 58% | Population Hoechst High Intensity Objects (%) [5]: 3.35% and 1.12% | Population Membrane Permeable-Phenotype (%) [5]: 1.27% and 2.27% | Population Mitochondria Different-Phenotype (%) [5]: 0.32% and 9.42% | Population Mitotic Cells (%) [5]: 50% and 48.25% | Population Normal (%) [5]: 96.65% and 98.88% | Population Tubulin-Different-Phenotype (%) [5]: 2.23% and 2.6% | Total Cell Count [5]: 895 and 537 | Population Apoptotic (%) [6]: 51.13% and 47.24% | Population Fragmented Nuclei (%) [6]: 58.82% and 85.02% | Population Healthy Nuclei (%) [6]: 12.73% and 6.82% | Population Hoechst High Intensity Objects (%) [6]: 31% and 15.76% | Population Membrane Permeable-Phenotype (%) [6]: 0% and 1.89% | Population Mitochondria Different-Phenotype (%) [6]: 0% and 0.94% | Population Mitotic Cells (%) [6]: 48.87% and 52.76% | Population Normal (%) [6]: 69% and 84.24% | Population Tubulin-Different-Phenotype (%) [6]: 0% | Total Cell Count [6]: 1355 and 1846
